How the values were obtained:
[1] = target: T1, p110δ (Homo sapiens, UniProt O00329); test: PI3K isoform-specific cell-based assay, anti‐IgM–stimulated Raji cells; details: anti‐IgM 1 μg/mL 10 min, then 3 h drug
[2] = system: MV4;11 cells; test: Cell proliferation MTT assay; assay type: cell-based; details: Homo sapiens, MV4-11, 72 h, read-out: IC50 value, MV4;11
Summary of the method: (§1)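 Cells kept in RPMI-1640 with 10% FBS at 37°C, 5% CO2. In 96-well plates, cells exposed in triplicate to a range of test compound concentrations for 72 h at 37°C. Viability read by MTT conversion to coloured product. IC50 by curve fitting; mean ± SEM of three independent experiments.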

[3] = system: MV4;11 cells; test: Cell cycle analysis by flow cytometry; assay type: cell-based, human; details: MV4;11, 24 h, 1 μM; control 63.3%
[4] = system: MV4;11 xenografts; test: MV4; assay type: in vivo, nude mice
[5] = system: MV4;11 cells; test: Apoptosis, Annexin V staining and cleaved caspases/PARP; assay type: cell-based, human; details: MV4;11 (and RS4;11), 48 h
Summary of the method: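 MV4;11 and RS4;11 cells exposed to test compound at several concentrations for 48 h. Whole-cell lysates were resolved by SDS-PAGE, blotted onto PVDF and probed for PARP and caspase-3, -8 and -9 cleavage, with ECL detection.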

[6] = system: phosphorylation of AKT and ERK in AML cells; test: Constitutive PI3K/AKT and ERK signaling in AML cells; assay type: cell-based, human; details: Kasumi‐1 and EOL‐1 cells, 1 μM, 3 h
Summary of the method: (§2)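 Cells in RPMI-1640/10% FBS treated with 1 μM test compound for 3 h, with no added stimulus. Whole-cell lysates separated by SDS-PAGE and transferred to PVDF. Probed for phospho-AKT (S473, T308), phospho-ERK1/2, phospho-S6 and phospho-P70S6K; ECL detection.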

[7] = system: phosphorylation of AKT or ERK in MM.1R cells; test: Constitutive PI3K/AKT and ERK signaling in MM.1R cells; assay type: cell-based; details: low expression of p110δ; 1 μM, 3 h
Summary of the method: as §2

[8] = target: T2, p110β (Homo sapiens, UniProt P42338); test: PI3K isoform-specific cell-based assay, LPA-stimulated PC‐3 cells; details: LPA 10 μM, 3 h drug; compared with Raji cells
Summary of the method: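 PC-3 cells stimulated with LPA (10 μM) for 10 min, then exposed to test compound for a further 3 h. Cell lysates western blotted for AKT phosphorylation.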

[9] = system: RS4;11 xenografts; test: RS4; assay type: in vivo, nude mice
Summary of the method: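 Female Balb/cA nude mice, 5–6 weeks old, inoculated subcutaneously with 5–9 × 10^6 MV4;11 or RS4;11 cells and randomised at 100–300 mm3. Dosed orally with 30 or 60 mg/kg daily for 21 days, or vehicle (vehicle n = 12, treated n = 6). Tumour volume taken as (length × width²)/2; body weight and toxicity signs recorded. Tumours collected 3 h after last dose for western blot.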

[10] = target: T3, p110α (Homo sapiens, UniProt P42336); test: biochemical
[11] = system: peripheral blood mononuclear cells; test: Cytotoxicity against peripheral blood mononuclear cells; assay type: cell-based; details: 10 μM; data not shown
[12] = target: T3, p110α; test: PI3K isoform-specific cell-based assay, SK‐BR‐3 cells; details: 3 h
Summary of the method: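 SK-BR-3 cells exposed to test compound for 3 h. Cell lysates western blotted with phospho-specific antibodies for AKT phosphorylation.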

[13] = Pharmacokinetic study in MV4; assay type: in vivo; details: single oral dose 60 mg/kg, MV4;11 tumor‐bearing mice
Summary of the method: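 MV4;11 tumour-bearing nude mice given a single oral 60 mg/kg dose or vehicle. Plasma and tumours collected at times from 0.5 to 24 h. Drug levels in plasma and tissue measured by HPLC/tandem MS; tumour extracts western blotted for phospho-AKT and phospho-ERK.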

[14] = target: p110γ (Mus musculus, UniProt Q9JHG7); test: PI3K isoform-specific cell-based assay, C5a-stimulated RAW264.7 cells; details: C5a 50 ng/mL, 3 h drug; compared with Raji cells
[15] = system: panel of other protein kinases; test: SelectScreen kinase profiling, whole panel; assay type: biochemical; details: 1000 nM
[16] = system: p110δ‐negative MM.1R cell line; test: Cell proliferation MTT assay; assay type: cell-based; details: 72 h
Summary of the method: as §1

[17] = target: T2, p110β; test: biochemical
[18] = previous study ref 38; cited from earlier work
[19] = target: T1, p110δ; test: PI3K ELISA kinase assay, recombinant class I PI3K; assay type: biochemical

T1 sequence (O00329 whole entry, species assumed, canonical isoform): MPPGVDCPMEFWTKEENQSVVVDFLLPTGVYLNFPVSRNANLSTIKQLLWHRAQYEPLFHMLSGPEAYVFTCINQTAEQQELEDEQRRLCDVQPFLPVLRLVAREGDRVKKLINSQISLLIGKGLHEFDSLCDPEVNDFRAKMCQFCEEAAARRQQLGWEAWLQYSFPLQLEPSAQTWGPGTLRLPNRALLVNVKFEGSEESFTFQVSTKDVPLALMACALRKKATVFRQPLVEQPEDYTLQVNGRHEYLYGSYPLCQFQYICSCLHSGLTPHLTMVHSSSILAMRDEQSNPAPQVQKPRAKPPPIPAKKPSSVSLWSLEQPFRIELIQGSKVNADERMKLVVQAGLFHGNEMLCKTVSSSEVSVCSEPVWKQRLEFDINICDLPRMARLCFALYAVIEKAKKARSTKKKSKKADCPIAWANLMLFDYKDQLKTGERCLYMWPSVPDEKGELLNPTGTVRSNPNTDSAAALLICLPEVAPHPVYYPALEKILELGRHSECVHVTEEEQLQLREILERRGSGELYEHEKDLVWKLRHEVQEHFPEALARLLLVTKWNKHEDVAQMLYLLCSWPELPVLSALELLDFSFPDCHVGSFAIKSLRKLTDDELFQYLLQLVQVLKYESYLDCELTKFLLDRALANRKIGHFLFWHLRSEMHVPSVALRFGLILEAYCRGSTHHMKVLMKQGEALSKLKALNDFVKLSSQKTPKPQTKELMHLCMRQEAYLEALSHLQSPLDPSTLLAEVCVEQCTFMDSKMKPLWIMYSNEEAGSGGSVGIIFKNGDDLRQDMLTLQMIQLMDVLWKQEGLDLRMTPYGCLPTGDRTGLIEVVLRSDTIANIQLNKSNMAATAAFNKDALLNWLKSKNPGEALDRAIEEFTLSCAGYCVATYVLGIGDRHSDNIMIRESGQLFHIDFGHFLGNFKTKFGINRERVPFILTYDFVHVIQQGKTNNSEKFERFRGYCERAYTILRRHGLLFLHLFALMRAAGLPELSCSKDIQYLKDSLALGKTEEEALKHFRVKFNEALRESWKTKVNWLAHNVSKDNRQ
T1 sequence (P27986 whole entry partner, species assumed, canonical isoform): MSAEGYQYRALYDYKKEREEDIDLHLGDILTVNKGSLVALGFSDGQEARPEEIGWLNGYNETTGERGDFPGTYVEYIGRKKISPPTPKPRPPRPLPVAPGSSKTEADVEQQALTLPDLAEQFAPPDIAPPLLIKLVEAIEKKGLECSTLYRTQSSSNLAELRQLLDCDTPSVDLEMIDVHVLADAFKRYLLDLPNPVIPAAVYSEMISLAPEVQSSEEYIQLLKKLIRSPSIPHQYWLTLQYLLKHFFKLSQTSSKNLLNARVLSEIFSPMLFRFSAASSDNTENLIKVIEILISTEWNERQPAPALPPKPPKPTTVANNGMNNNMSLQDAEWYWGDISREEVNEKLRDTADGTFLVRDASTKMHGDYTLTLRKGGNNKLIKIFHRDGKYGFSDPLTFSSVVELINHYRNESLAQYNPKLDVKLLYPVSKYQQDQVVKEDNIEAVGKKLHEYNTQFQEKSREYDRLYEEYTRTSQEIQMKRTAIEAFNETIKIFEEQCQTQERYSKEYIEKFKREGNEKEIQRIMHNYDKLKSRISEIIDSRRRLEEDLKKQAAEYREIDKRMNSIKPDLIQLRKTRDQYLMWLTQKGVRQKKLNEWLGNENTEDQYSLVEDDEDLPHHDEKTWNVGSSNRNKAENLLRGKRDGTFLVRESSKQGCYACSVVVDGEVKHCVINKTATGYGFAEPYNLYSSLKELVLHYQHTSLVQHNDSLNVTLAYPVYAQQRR
T3 sequence (P42336 whole entry, species assumed): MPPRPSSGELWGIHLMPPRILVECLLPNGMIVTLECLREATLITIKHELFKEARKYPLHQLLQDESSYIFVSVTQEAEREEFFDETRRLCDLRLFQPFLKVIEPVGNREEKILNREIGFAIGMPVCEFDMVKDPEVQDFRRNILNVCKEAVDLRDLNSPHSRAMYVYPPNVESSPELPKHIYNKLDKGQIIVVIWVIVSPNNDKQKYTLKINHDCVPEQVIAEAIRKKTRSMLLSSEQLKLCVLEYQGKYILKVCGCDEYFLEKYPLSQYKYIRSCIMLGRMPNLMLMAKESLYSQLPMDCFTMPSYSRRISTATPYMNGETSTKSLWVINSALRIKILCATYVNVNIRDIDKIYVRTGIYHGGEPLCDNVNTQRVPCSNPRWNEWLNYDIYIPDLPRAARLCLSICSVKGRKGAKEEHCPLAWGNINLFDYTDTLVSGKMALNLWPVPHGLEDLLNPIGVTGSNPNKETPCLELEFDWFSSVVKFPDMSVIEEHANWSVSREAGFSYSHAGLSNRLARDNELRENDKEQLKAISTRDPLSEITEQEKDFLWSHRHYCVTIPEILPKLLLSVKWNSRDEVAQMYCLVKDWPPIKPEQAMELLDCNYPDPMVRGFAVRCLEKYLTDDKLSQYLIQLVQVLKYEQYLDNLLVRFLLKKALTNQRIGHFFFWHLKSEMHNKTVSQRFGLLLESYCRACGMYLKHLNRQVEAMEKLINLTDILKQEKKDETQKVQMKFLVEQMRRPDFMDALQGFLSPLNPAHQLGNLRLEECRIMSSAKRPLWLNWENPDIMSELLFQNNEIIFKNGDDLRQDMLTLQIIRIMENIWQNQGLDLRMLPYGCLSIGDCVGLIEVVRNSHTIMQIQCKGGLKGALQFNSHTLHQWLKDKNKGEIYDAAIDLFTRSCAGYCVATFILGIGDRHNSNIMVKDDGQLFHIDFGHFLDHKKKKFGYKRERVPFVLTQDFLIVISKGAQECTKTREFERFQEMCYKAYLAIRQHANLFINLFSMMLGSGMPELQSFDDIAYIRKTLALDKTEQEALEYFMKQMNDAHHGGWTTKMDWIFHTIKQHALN
T3 sequence (P27986 whole entry partner, species assumed): as the sequence (P27986 whole entry partner, species assumed, canonical isoform) above
T2 sequence (P42338 whole entry, species assumed, canonical isoform): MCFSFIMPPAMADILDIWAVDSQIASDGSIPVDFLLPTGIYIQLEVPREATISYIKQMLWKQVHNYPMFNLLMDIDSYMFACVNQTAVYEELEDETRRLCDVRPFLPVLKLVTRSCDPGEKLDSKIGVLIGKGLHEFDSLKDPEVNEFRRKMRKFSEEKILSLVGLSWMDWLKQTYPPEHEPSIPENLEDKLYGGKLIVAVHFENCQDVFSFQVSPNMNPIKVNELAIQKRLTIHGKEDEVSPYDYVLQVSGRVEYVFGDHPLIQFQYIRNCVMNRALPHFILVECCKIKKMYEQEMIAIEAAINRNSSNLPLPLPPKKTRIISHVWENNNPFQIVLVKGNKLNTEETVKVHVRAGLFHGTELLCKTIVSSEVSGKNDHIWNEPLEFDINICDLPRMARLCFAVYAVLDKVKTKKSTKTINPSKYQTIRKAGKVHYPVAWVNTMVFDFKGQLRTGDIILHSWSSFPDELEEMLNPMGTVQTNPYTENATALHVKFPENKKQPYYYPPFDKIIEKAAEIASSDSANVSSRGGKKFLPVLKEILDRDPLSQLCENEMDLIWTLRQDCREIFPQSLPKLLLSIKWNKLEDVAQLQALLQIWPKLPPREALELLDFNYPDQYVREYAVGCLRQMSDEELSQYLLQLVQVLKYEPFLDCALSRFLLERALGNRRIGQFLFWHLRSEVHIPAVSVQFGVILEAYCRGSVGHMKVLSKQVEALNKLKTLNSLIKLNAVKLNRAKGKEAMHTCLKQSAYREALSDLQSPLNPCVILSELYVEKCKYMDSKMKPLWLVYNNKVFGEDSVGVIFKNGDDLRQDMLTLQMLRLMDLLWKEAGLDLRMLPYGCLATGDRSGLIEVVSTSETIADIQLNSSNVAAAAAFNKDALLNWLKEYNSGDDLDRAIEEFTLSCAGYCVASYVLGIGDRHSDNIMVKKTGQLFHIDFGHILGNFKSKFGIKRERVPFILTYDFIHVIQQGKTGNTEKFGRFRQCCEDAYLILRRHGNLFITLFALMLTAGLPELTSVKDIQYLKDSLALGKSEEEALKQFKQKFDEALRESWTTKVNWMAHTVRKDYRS
T2 sequence (P27986 whole entry partner, species assumed, canonical isoform): as the sequence (P27986 whole entry partner, species assumed, canonical isoform) above
Chain of p110γ (Q9JHG7 whole entry, canonical isoform): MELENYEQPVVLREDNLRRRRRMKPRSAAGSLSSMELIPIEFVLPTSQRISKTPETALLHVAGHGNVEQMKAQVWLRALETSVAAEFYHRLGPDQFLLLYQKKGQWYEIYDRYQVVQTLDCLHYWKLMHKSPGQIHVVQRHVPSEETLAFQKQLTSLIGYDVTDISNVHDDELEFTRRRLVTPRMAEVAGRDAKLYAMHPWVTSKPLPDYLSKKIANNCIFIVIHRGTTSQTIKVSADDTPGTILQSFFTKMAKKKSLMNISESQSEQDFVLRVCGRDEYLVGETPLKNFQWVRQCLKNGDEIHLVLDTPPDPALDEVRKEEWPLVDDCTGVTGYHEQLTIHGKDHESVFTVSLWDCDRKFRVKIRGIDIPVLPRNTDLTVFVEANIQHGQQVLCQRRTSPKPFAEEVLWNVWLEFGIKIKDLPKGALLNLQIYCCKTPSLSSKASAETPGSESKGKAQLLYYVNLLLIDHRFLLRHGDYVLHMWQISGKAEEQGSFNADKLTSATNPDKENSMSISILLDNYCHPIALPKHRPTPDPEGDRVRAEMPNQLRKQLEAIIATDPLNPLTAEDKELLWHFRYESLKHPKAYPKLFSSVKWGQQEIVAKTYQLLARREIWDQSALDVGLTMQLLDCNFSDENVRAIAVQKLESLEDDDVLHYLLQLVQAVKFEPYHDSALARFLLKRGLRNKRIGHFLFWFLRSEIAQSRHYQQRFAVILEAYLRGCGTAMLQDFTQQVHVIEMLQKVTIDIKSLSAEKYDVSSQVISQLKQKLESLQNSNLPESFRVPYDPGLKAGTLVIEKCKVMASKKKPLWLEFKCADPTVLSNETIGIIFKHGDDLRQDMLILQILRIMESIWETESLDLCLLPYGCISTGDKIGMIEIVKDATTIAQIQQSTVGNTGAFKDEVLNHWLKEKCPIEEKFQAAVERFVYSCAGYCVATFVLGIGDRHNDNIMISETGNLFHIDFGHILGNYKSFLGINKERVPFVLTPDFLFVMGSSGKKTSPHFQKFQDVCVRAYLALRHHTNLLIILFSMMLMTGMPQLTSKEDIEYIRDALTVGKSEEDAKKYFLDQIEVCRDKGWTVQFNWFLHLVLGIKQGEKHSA

Q: With `CC[C@H](Nc1ncnc2[nH]cnc12)c1nc2cccc(F)c2c(=O)n1-c1ccccc1` [CAL‐101, Idelalisib, reference compound] as the molecule, how does the “Phosphorylation of AKT, S6 and ERK in anti‐IgM–stimulated Raji cells” value [1] read?
A: The value was “concentration‐dependent decrease”.

Q: What about the IC50 [2] of the same molecule?
A: The IC50 was 2.4 µM.

Q: What about the G1 phase cells [3] of the same molecule?
A: Its G1 phase cells is 70.7%.

Q: And the Tumor growth inhibition ([4]; MV4;11 xenografts, 90 mg/kg oral daily)?
A: The Tumor growth inhibition was 50%.

Q: What about the Tumor growth inhibition ([4]; MV4;11 xenografts, 180 mg/kg oral daily) of the same molecule?
A: Its Tumor growth inhibition is 61%.

Q: And the Apoptosis induction [5]?
A: Its Apoptosis induction is “weaker induction of apoptosis”.

Q: What about the “Phosphorylation of AKT and ERK in p110δ‐positive AML cells” value [6] of the same molecule?
A: The value was “preferentially inhibited phosphorylation of AKT relative to ERK”.

Q: Which “Phosphorylation of AKT, S6 and ERK in anti‐IgM–stimulated Raji cells” value [1] does the source give for `c1cnc2ccc(Nc3nc(NC4CC4)c4nc[nH]c4n3)cc2c1` [Puquitinib] here?
A: The value was “concentration‐dependent decrease”.

Q: What about the “Phosphorylation of AKT or ERK in MM.1R cells” value [7] of the same molecule?
A: The value was “did not affect”.

Q: And the IC50 [2]?
A: The IC50 was 0.1 µM.

Q: And the G1 phase cells [3]?
A: The G1 phase cells was 83.0%.

Q: What about the “LPA‐stimulated phosphorylation of AKT in PC‐3 cells” value [8] of the same molecule?
A: The value was “much weaker”.

Q: What about the Tumor growth inhibition ([9]; 30 mg/kg oral daily for 21 days) of the same molecule?
A: Its Tumor growth inhibition is 50%.

Q: And the Tumor growth inhibition ([9]; 60 mg/kg oral daily for 21 days)?
A: The Tumor growth inhibition was 69%.

Q: And the IC50 [10]?
A: The IC50 was 0.993 ± 0.32 µM.

Q: What about the “Cytotoxicity against peripheral blood mononuclear cells” value [11] of the same molecule?
A: Its value is “no cytotoxicity”.

Q: And the “p110α/AKT phosphorylation in SK‐BR‐3 cells” value [12]?
A: Its value is “No obvious inhibitory activity”.

Q: And the “Levels of pAKT and pERK in tumor tissues” value ([4]; MV4;11 and RS4;11 tumor models, 3 h after last dose)?
A: Its value is “significantly decreased”.

Q: What about the “Tolerability (body weight loss, signs of toxicity)” value ([4]; MV4;11 and RS4;11 xenograft studies, all groups) of the same molecule?
A: The value was “well tolerated”.

Q: And the “Phosphorylation of AKT and ERK in tumor tissue after a single dose” value ([4]; MV4;11 xenograft, single oral 60 mg/kg, 0.5 to 24 h)?
A: The value was “inhibited in a time‐dependent manner”.

Q: And the Tumor growth inhibition ([4]; MV4;11 xenografts, 30 mg/kg oral daily for 21 days, final treatment day)?
A: The Tumor growth inhibition was 72%.

Q: What about the Complete tumor regression ([4]; MV4;11 xenografts, 60 mg/kg oral daily) of the same molecule?
A: The Complete tumor regression was “three of six”.

Q: And the Tumor growth inhibition ([4]; MV4;11 xenografts, 60 mg/kg oral daily for 21 days, final treatment day)?
A: Its Tumor growth inhibition is 103%.

Q: And the “Antitumor efficacy of combination versus single agents” value ([4]; MV4;11 xenografts, 30 mg/kg puquitinib combined with 2 mg/kg daunorubicin, P < 0.01)?
A: The value was “significantly superior”.

Q: What about the Tolerability of combination ([4]; MV4;11 xenografts, puquitinib with daunorubicin or cytarabine) of the same molecule?
A: Its Tolerability of combination is “generally well tolerated”.

Q: And the “Appearance in plasma and tumor tissue” value [13]?
A: The value was “appeared rapidly”.

Q: What about the Apoptosis induction [5] of the same molecule?
A: The Apoptosis induction was “increased in a dose‐dependent manner”.

Q: And the “C5a‐stimulated phosphorylation of AKT in RAW 264.7 cells” value [14]?
A: Its value is “much weaker”.

Q: And the “Inhibitory activity against a panel of other protein kinases” value [15]?
A: Its value is “little or no inhibitory activity”.

Q: What about the “Cytotoxicity in p110δ‐negative MM.1R cell line” value [16] of the same molecule?
A: Its value is “minimal cytotoxicity”.

Q: What about the IC50 [17] of the same molecule?
A: The IC50 was 0.959 ± 0.367 µM.

Q: And the Hyperglycemia [18]?
A: The Hyperglycemia was “no puquitinib‐related hyperglycemia”.

Q: And the “Phosphorylation of AKT and ERK in p110δ‐positive AML cells” value [6]?
A: Its value is “significantly inhibited”.

Q: What about the IC50 [19] of the same molecule?
A: Its IC50 is 0.0033 ± 0.0006 µM.

From PMC5497803 (Cancer Science, 2017)
